Biological target: Insulin receptor (Homo sapiens, UniProt P06213)
Test: Activation of human insulin receptor tyrosine kinase (IRTK)
Summary of the method: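 CHO cells stably transfected with human insulin receptor, plated 150 000 cells/well for 24 h, serum-starved 2 h, then exposed to compound 20 min at 37 °C. Lysate IR captured on anti-IR antibody wells (16 h, 4 °C), kinase reaction 40 min at 25 °C, radioactivity on phosphocellulose filters. Activity as % of maximal response to 100 nM insulin.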

Sequence of Insulin receptor (P06213 28-758 limits assumed): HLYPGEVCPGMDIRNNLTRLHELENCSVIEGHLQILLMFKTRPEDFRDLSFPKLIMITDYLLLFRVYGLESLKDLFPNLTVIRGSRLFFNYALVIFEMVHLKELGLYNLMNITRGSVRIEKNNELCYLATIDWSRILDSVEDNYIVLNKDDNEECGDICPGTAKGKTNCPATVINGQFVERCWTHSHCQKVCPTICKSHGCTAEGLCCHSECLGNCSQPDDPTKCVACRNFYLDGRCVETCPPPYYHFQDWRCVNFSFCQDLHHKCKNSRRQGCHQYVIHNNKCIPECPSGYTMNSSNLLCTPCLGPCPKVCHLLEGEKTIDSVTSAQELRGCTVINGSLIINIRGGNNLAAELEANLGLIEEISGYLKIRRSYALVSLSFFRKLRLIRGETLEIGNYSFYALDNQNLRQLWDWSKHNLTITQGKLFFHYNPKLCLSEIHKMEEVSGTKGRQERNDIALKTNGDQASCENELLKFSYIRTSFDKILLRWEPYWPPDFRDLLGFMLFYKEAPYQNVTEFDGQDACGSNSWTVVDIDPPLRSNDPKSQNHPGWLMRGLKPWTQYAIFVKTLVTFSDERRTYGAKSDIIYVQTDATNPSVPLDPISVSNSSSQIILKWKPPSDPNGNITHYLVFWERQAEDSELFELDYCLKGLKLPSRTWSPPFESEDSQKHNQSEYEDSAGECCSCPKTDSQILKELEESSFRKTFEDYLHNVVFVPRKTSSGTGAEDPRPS
Sequence of Insulin receptor (P06213 763-1382 limits assumed): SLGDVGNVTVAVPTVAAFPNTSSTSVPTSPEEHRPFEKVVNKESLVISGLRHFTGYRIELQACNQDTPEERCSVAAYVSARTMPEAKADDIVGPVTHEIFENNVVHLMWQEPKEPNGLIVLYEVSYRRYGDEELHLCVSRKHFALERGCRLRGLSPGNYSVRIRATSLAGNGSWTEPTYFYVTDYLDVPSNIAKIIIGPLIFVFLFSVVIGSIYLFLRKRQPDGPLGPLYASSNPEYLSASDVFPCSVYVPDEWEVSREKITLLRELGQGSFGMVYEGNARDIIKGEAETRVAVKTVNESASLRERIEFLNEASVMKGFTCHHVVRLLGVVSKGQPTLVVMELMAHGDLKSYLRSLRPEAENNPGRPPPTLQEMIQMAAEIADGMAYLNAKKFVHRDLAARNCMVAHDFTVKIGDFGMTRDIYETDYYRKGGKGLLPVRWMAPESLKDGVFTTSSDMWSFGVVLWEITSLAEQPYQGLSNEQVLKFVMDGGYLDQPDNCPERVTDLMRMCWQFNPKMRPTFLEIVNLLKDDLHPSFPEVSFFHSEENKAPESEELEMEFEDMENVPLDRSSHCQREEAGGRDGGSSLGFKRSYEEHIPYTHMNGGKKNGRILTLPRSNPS

Row | EC50 | Structure (SMILES)
1 | 300 nM | Cn1cc(C2C(=O)C(=O)C(c3ccccc3)C(=O)C2=O)c2ccccc21 (configuration not stated) [2,5-Dihydroxy-3-(1-methyl-1H-indol-3-yl)-6-phenyl-[1,4]benzoquinone]
2 | 300 nM | O=C1C(=O)C(c2c[nH]c3ccccc23)C(=O)C(=O)C1c1ccccc1 (configuration not stated) [2,5-Dihydroxy-3-(1H-indol-3-yl)-6-phenyl-[1,4]benzoquinone]
